“Also recorded” adds a separate entry of the source. Read-outs that look alike come from different tables or passages of the source.
Columns and labels:
[1] = test system: PTZ-induced seizures in zebrafish larvae; conditions: 20 μM; cited from earlier work
[2] = test system: 6 Hz 32 mA mouse seizure model; conditions: 6 Hz 32 mA mouse model, at 15 min; cited from earlier work
[3] = test system: ATP levels in HT-22 cells; conditions: 5 μM; cited from earlier work
[4] = test system: 6 Hz 44 mA mouse seizure model; conditions: cited from earlier work
[5] = two hours; cited from earlier work
zebrafish = conditions: cited from earlier work
[6] = test system: recurrent epileptiform discharges (REDs) in brain slices from the kainite-induced status epilepticus model; experiment: Spontaneous recurrent epileptiform discharges; conditions: brain slices in vitro
[7] = test system: 6 Hz 44 mA mouse seizure model; experiment: 6 Hz 44 mA mouse seizure test; format: in vivo; conditions: ip, 400 mg/kg
PAINS exclusion assay = format: physicochemical; conditions: up to 24 h
[8] = test system: motor impairment (mouse rotarod assay); experiment: Behavioral toxicity in mice; format: in vivo; conditions: acute (~1h) observation period, dose up to 800 mg/kg
[9] = test system: 6 Hz 32 mA mouse seizure model; experiment: 6 Hz 32 mA mouse seizure test; format: in vivo; conditions: ip
[10] = Lethality and other treatment effects in mice seizure models; format: in vivo; conditions: CF-1, mouse, in vivo, intraperitoneal
mice = experiment: as above; format: in vivo; conditions: mice
s.c. PTZ mouse model = experiment: Subcutaneous pentylenetetrazole; format: in vivo; conditions: ip, 450 mg/kg, 1 h
In short: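 Test compound was suspended in 0.5% HPMC and given ip to male CF-1 mice, 8 per group per dose. One hour later, 85 mg/kg PTZ was injected subcutaneously into the midline of the neck. Mice showing no spasms or twitching were scored protected.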

HT-22 neuronal cells = experiment: HT-22 cell toxicity study; format: cell-based; conditions: up to 50 μM
In short: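 HT-22 neuronal cells were grown in high-glucose DMEM with 10% FBS and 1% antibiotic-antimycotic at 37 °C and 5% CO2. Cells were seeded at 2000 per well. After 12 h, serially diluted test compound was added for 48 h. […] Readings were background-subtracted and normalized to control wells.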

Pharmacokinetics in mice = format: in vivo; conditions: Mus musculus, read-out: free EC50 in mice
MES-induced seizures = experiment: Maximal electroshock; format: in vivo; conditions: MES model, mouse, ip, 350 mg/kg
In short: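 Male CF-1 mice, 8 per group per dose, received test compound ip as a suspension in 0.5% HPMC, 1 h before stimulation. Tetracaine (0.5%) in electrolyte was applied to the eyes. A 60 Hz, 50 mA alternating current was delivered through corneal electrodes […]. Animals without hindlimb tonic extension were scored protected. Results are given as N/F, and ED50 was calculated by probit analysis.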

[11] = test system: 6 Hz mouse seizure model at 22 mA; experiment: 6 Hz 22 mA mouse seizure model; format: in vivo; conditions: up to 400 mg/kg

C#CCNC1=CC(=O)c2ccccc2C1=O [2h]
anti-seizure activity [1]: clear anti-seizure activity | seizure protection [2]: full protection | effect on ATP levels [3]: can increase ATP levels | seizure protection ([4]; 6 Hz 44 mA mouse model): no longer protective; also recorded: did not show any protection | stability in mouse serum [5]: no catabolic conversion | toxicity (zebrafish; 20 μM): no observable toxicity

CC(C)CCNC1=CC(=O)c2ccccc2C1=O [3d, 2-(isopentylamino)naphthalene-1,4-dione]
effect on spontaneous REDs [6]: does not attenuate | seizure protection [7]: full protection | reaction with 2-mercaptoethanol (Michael reaction) (PAINS exclusion assay): does not react | motor impairment (mouse rotarod assay) [8]: does not show signs of major motor impairment | seizure protection ([9]; 400 mg/kg): full protection | ED50 value (EC50) ([9]; time of test 1 h): 152.7 mg/kg | LD50 at 24 h [10]: > 800 mg/kg | doses lethal in some animals (mice; after electric stimulation, after 24h (data not shown)): greater than 500 mg/kg | other effects of treatment observed (mice; at time of treatment and ~1 h observation period (data not shown)): writhing (abdominal constriction); also recorded: discolored urine and lethargy | animals protected (s.c. PTZ mouse model): 6 out of 8 | toxicity in HT-22 cells (in words) (HT-22 neuronal cells): do not display obvious toxicity; also recorded: does not show obvious toxicity | EC50 (Pharmacokinetics in mice): ~123 nM | seizure protection (MES-induced seizures): full protection

O=C1C=C(NCCC2CCC2)C(=O)c2ccccc21 [3l, 2-((2-cyclobutylethyl)amino)naphthalene-1,4-dione]
toxicity in HT-22 cells (in words) (HT-22 neuronal cells): do not display obvious toxicity | seizure protection [11]: without full seizure protection

CC[C@@H](C(N)=O)N1CCCC1=O [Levetiracetam]
6 Hz 44 mA ED50 ([4]; 6 Hz 44 mA seizure model): over 1000 mg/kg

CC1=CC(=O)c2ccccc2C1=O [VK3]
effect on ATP levels [3]: can increase ATP levels | reaction with 2-mercaptoethanol (Michael reaction) (PAINS exclusion assay): rapidly reacts | lethal dose (zebrafish): 7 µM

— PMC7684765 (Journal of medicinal chemistry, 2020)
